pIC50: −log10 of the molar value. Where two headings read alike, the source gives them in different places.
Columns and labels:
[1] = target: E. coli NDH-1 NuoD mutant D325A (Escherichia coli, UniProt P0AFD4+P33599, D325A); test: Inhibition of dNADH oxidase activity, NuoD mutant D325A; type: biochemical
How it was run: (§1)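 Inverted membrane vesicles came from chromosomal NuoD-segment mutant or wild-type E. coli, grown overnight at 37 °C in Terrific Broth and disrupted by sonication and French press. The assay used 80 μg protein/mL in 10 mM potassium phosphate (pH 7.0) with 1 mM EDTA, no KCN and no added acceptor, at 30 °C. After 1 min preincubation with test compound, 150 μM dNADH was added. A340 was followed (ε 6.22 mM⁻¹ cm⁻¹), and IC50 was taken as the concentration giving 50% inhibition.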

[2] = target: E. coli NDH-1 NuoD mutant G225A (Escherichia coli, UniProt P0AFD4+P33599, G225A); test: Inhibition of dNADH oxidase activity, NuoD mutant G225A; type: biochemical
Sequence of E. coli NDH-1 NuoD mutant G225A (P33599 whole entry G225A): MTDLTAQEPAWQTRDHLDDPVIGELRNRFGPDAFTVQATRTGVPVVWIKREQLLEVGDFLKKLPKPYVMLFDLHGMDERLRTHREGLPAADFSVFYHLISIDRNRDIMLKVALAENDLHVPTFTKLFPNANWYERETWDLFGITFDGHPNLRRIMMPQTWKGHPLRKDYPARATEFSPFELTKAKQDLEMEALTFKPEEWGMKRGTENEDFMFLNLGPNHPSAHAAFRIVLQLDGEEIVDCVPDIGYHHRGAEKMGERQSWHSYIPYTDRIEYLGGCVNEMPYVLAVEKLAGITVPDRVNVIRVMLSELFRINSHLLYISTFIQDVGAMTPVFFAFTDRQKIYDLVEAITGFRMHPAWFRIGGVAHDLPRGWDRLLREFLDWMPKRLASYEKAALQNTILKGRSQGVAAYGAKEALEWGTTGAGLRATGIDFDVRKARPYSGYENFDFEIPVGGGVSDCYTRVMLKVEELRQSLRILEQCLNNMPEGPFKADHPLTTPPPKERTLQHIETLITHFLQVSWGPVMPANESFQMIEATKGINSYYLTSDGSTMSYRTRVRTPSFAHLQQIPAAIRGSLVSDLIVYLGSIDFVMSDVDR
Sequence of E. coli NDH-1 NuoD mutant G225A (P0AFD4 whole entry): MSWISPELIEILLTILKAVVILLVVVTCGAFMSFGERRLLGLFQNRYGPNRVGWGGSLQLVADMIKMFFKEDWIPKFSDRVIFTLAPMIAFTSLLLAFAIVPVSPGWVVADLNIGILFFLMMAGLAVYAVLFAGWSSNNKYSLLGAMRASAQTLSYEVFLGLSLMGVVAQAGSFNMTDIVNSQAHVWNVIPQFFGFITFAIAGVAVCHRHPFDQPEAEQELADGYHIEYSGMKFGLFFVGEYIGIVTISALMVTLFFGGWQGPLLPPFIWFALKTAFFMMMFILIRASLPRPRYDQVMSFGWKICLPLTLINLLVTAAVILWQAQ
Sequence of E. coli NDH-1 NuoD mutant G225A (P0AFC7 whole entry partner): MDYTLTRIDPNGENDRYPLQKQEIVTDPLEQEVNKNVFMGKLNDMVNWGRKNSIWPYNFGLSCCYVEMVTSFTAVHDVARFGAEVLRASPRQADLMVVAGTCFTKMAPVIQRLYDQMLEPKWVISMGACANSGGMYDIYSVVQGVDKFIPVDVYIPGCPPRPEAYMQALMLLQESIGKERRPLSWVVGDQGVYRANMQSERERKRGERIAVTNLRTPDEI
How it was run: as §1

[3] = target: E. coli NDH-1 NuoH mutant E36D (Escherichia coli, UniProt P0AFC7+P0AFD4+P33599, E36D); test: Inhibition of dNADH oxidase activity, NuoH mutant E36D; type: biochemical
E. coli NDH-1 wild-type [4] = target: T1, E. coli NDH-1 wild-type (Escherichia coli, UniProt P0AFD4+P33599); test: Inhibition of dNADH oxidase activity in membrane vesicles, wild-type; type: biochemical
T1 sequence (P33599 whole entry): as the sequence (P33599 whole entry G225A) above, with A225G counted along it
T1 sequence (P0AFD4 whole entry): as the sequence (P0AFD4 whole entry) above
T1 sequence (P0AFC7 whole entry partner): as the sequence (P0AFC7 whole entry partner) above
How it was run: as §1

[5] = target: E. coli NDH-1 NuoD mutant H224R (Escherichia coli, UniProt P0AFD4+P33599, H224R); test: Inhibition of dNADH oxidase activity, NuoD mutant H224R; type: biochemical; settings: read-out: app IC50, 50% inhibition of the dNADH oxidase activity
[6] = target: E. coli NDH-1 NuoD mutant H315R (Escherichia coli, UniProt P0AFD4+P33599, H315R); test: Inhibition of dNADH oxidase activity, NuoD mutant H315R; type: biochemical
Sequence of E. coli NDH-1 NuoD mutant H315R (P33599 whole entry H315R): as the sequence (P33599 whole entry G225A) above, with A225G, H315R counted along it
Sequence of E. coli NDH-1 NuoD mutant H315R (P0AFD4 whole entry): as the sequence (P0AFD4 whole entry) above
Sequence of E. coli NDH-1 NuoD mutant H315R (P0AFC7 whole entry partner): as the sequence (P0AFC7 whole entry partner) above
How it was run: as §1

[7] = target: E. coli NDH-1 NuoD mutant Y273F (Escherichia coli, UniProt P0AFD4+P33599, Y273F); test: Inhibition of dNADH oxidase activity, NuoD mutant Y273F; type: biochemical
Sequence of E. coli NDH-1 NuoD mutant Y273F (P33599 whole entry Y273F): as the sequence (P33599 whole entry G225A) above, with A225G, Y273F counted along it
Sequence of E. coli NDH-1 NuoD mutant Y273F (P0AFD4 whole entry): as the sequence (P0AFD4 whole entry) above
Sequence of E. coli NDH-1 NuoD mutant Y273F (P0AFC7 whole entry partner): as the sequence (P0AFC7 whole entry partner) above
How it was run: as §1

[8] = target: E. coli NDH-1, other NuoD mutants (Escherichia coli, UniProt P0AFD4+P33599); test: Inhibition of dNADH oxidase activity, other NuoD mutants; type: biochemical; settings: read-out: IC50 values; all other NuoD mutants (other than G225A, Y273F)
How it was run: as §1

[9] = target: E. coli NDH-1 NuoH mutant D63E (Escherichia coli, UniProt P0AFC7+P0AFD4+P33599, D63E); test: Inhibition of dNADH oxidase activity, NuoH mutant D63E; type: biochemical
[10] = target: E. coli NDH-1 NuoD mutant R270K (Escherichia coli, UniProt P0AFD4+P33599, R270K); test: Inhibition of dNADH oxidase activity, NuoD mutant R270K; type: biochemical; settings: app IC50, 50% inhibition of the dNADH oxidase activity
How it was run: as §1

[11] = target: E. coli NDH-1 NuoD mutant R311K (Escherichia coli, UniProt P0AFD4+P33599, R311K); test: Inhibition of dNADH oxidase activity, NuoD mutant R311K; type: biochemical
How it was run: as §1

[12] = target: E. coli NDH-1 NuoH mutant E157K (Escherichia coli, UniProt P0AFC7+P0AFD4+P33599, E157K); test: Inhibition of dNADH oxidase activity, NuoH mutant E157K; type: biochemical
[13] = target: E. coli NDH-1 NuoD mutant R228A (Escherichia coli, UniProt P0AFD4+P33599, R228A); test: Inhibition of dNADH oxidase activity, NuoD mutant R228A; type: biochemical; settings: app IC50, 50% inhibition of the dNADH oxidase activity
How it was run: as §1

[14] = target: E. coli NDH-1 NuoD mutant G251A (Escherichia coli, UniProt P0AFD4+P33599, G251A); test: Inhibition of dNADH oxidase activity, NuoD mutant G251A; type: biochemical
How it was run: as §1

[15] = target: E. coli NDH-1 NuoD mutant H355A (Escherichia coli, UniProt P0AFD4+P33599, H355A); test: Inhibition of dNADH oxidase activity, NuoD mutant H355A; type: biochemical
How it was run: as §1

[16] = target: E. coli NDH-1 NuoD mutant E236D (Escherichia coli, UniProt P0AFD4+P33599, E236D); test: Inhibition of dNADH oxidase activity, NuoD mutant E236D; type: biochemical
How it was run: as §1

[17] = target: E. coli NDH-1 NuoD mutant E308D (Escherichia coli, UniProt P0AFD4+P33599, E308D); test: Inhibition of dNADH oxidase activity, NuoD mutant E308D; type: biochemical; settings: app IC50, 50% inhibition of the dNADH oxidase activity
How it was run: as §1

[18] = target: E. coli NDH-1 NuoH mutant P49A (Escherichia coli, UniProt P0AFC7+P0AFD4+P33599, P49A); test: Inhibition of dNADH oxidase activity, NuoH mutant P49A; type: biochemical
[19] = target: E. coli NDH-1 NuoD mutant E236A (Escherichia coli, UniProt P0AFD4+P33599, E236A); test: Inhibition of dNADH oxidase activity, NuoD mutant E236A; type: biochemical
How it was run: as §1

[20] = target: E. coli NDH-1 NuoD mutant G251V (Escherichia coli, UniProt P0AFD4+P33599, G251V); test: Inhibition of dNADH oxidase activity, NuoD mutant G251V; type: biochemical; settings: app IC50, 50% inhibition of the dNADH oxidase activity
How it was run: as §1

[21] = target: E. coli NDH-1 NuoD mutant H315A (Escherichia coli, UniProt P0AFD4+P33599, H315A); test: Inhibition of dNADH oxidase activity, NuoD mutant H315A; type: biochemical
How it was run: as §1

[22] = target: E. coli NDH-1 NuoD mutant R228K (Escherichia coli, UniProt P0AFD4+P33599, R228K); test: Inhibition of dNADH oxidase activity, NuoD mutant R228K; type: biochemical; settings: app IC50, 50% inhibition of the dNADH oxidase activity
How it was run: as §1

[23] = target: E. coli NDH-1 NuoH mutant K303A (Escherichia coli, UniProt P0AFC7+P0AFD4+P33599, K303A); test: Inhibition of dNADH oxidase activity, NuoH mutant K303A; type: biochemical
[24] = target: E. coli NDH-1 NuoD mutant D325E (Escherichia coli, UniProt P0AFD4+P33599, D325E); test: Inhibition of dNADH oxidase activity, NuoD mutant D325E; type: biochemical
How it was run: as §1

[25] = target: E. coli NDH-1 NuoD mutant R298K (Escherichia coli, UniProt P0AFD4+P33599, R298K); test: Inhibition of dNADH oxidase activity, NuoD mutant R298K; type: biochemical
How it was run: as §1

[26] = target: E. coli NDH-1 NuoD mutant G235V (Escherichia coli, UniProt P0AFD4+P33599, G235V); test: Inhibition of dNADH oxidase activity, NuoD mutant G235V; type: biochemical
How it was run: as §1

[27] = target: E. coli NDH-1 NuoD mutant G235A (Escherichia coli, UniProt P0AFD4+P33599, G235A); test: Inhibition of dNADH oxidase activity, NuoD mutant G235A; type: biochemical
How it was run: as §1

[28] = target: E. coli NDH-1 NuoH mutant Q44A (Escherichia coli, UniProt P0AFC7+P0AFD4+P33599, Q44A); test: Inhibition of dNADH oxidase activity, NuoH mutant Q44A; type: biochemical
[29] = target: E. coli NDH-1 NuoH mutant E216A (Escherichia coli, UniProt P0AFC7+P0AFD4+P33599, E216A); test: Inhibition of dNADH oxidase activity, NuoH mutant E216A; type: biochemical
[30] = target: E. coli NDH-1 NuoD mutant R298A (Escherichia coli, UniProt P0AFD4+P33599, R298A); test: Inhibition of dNADH oxidase activity, NuoD mutant R298A; type: biochemical; settings: app IC50, 50% inhibition of the dNADH oxidase activity
How it was run: as §1

[31] = target: E. coli NDH-1 NuoH mutant E71A (Escherichia coli, UniProt P0AFC7+P0AFD4+P33599, E71A); test: Inhibition of dNADH oxidase activity, NuoH mutant E71A; type: biochemical; settings: app IC50, 50% inhibition of the dNADH oxidase activity
E. coli NDH-1 wild-type [32] = target: T1, E. coli NDH-1 wild-type; settings: read-out: IC50 value, ref [16],[55]; cited from earlier work

## [N-]=[N+]=Nc1ccc2ncnc(NCCc3ccc(I)cc3)c2c1 [AzQ, 6-azido-4-(4-iodophenetylamino) quinazoline]
[1]; read-out: app IC50, 50% inhibition of the dNADH oxidase activity, NuoD mutant D325A
  pIC50: 5.94
[2]; NuoD mutant G225A versus wild-type
  increase in the IC50 value: ~3 fold
[3]; NuoH mutant E36D versus wild-type
  decrease in the IC50 value: 3–4 fold
E. coli NDH-1 wild-type [4]; read-out: app IC50, 50% inhibition of the dNADH oxidase activity, WT, NuoD series (Table 3)
  pIC50: 5.97
E. coli NDH-1 wild-type [4]; read-out: app IC50, 50% inhibition of the dNADH oxidase activity, WT, NuoH series (Table 4)
  pIC50: 5.97
[5]
  pIC50: 5.95
[6]; read-out: app IC50, 50% inhibition of the dNADH oxidase activity, NuoD mutant H315R
  pIC50: 6.04
[7]; NuoD mutant Y273F versus wild-type
  increase in the IC50 value: ~2.5 fold
[7]; read-out: app IC50, 50% inhibition of the dNADH oxidase activity, NuoD mutant Y273F
  pIC50: 5.60
[8]
  pIC50: 6.00
[9]; NuoH mutant D63E versus wild-type
  decrease in the IC50 value: 3–4 fold

## CCCCCCCCCCCC[C@H](O)[C@H]1CC[C@H]([C@H]2CC[C@H]([C@H](O)CCCCCCCC[C@@H](O)CC3=C[C@H](C)OC3=O)O2)O1 [squamotacin]
[1]
  pIC50: 7.96
[10]
  pIC50: 8.70
[2]
  pIC50: 8.30
[11]
  pIC50: 8.40
[3]; app IC50, 50% inhibition of the dNADH oxidase activity, NuoH mutant E36D
  pIC50: 8.52
[12]
  pIC50: 8.22
[13]
  pIC50: 8.70
[14]
  pIC50: 8.40
[15]
  pIC50: 8.30
[16]
  pIC50: 8.15
[17]
  pIC50: 8.70
[18]
  pIC50: 8.30
[19]
  pIC50: 8.30
[20]
  pIC50: 8.70
[21]
  pIC50: 8.00
E. coli NDH-1 wild-type [4]
  pIC50: 8.00
[22]
  pIC50: 8.52
[23]
  pIC50: 8.00
[24]
  pIC50: 8.30
[6]
  pIC50: 8.40
[25]
  pIC50: 8.40
[26]
  pIC50: 8.22
[27]
  pIC50: 8.40
[28]
  pIC50: 8.30
[7]
  pIC50: 8.05
[29]
  pIC50: 8.10
[30]
  pIC50: 8.70
[9]; app IC50, 50% inhibition of the dNADH oxidase activity, NuoH mutant D63E
  pIC50: 8.40
[31]
  pIC50: 8.52
E. coli NDH-1 wild-type [32]
  pIC50: 8.00 to 8.70
